Calls of active or inactive are those of the source. The rule behind the calls is not given here.
Experiments:
[1] = molecular target: Mitogen-activated protein kinase 7 (Homo sapiens, UniProt Q13164); assay: Inhibition of GST-tagged ERK5 catalytic domain (unknown origin) in presence of ATP
[2] = molecular target: Histone-lysine N-methyltransferase EHMT2 (Homo sapiens) (UniProt Q96KQ7); assay: Inhibition of G9a (unknown origin)
Homo sapiens [3] = organism: Homo sapiens; assay: Selectivity ratio of IC50 for recombinant human SMYD3 to the IC50 for inhibition of SMYD3- dependent MAP3K2 methylation
[4] = molecular target: T1, Histone-lysine N-methyltransferase SMYD3 (Homo sapiens) (UniProt Q9H7B4); assay: Binding affinity to recombinant human SMYD3 expressed in Escherichia coli assessed as change in gibbs binding free energy by isothermal titration calorimetry
T1 sequence (whole entry): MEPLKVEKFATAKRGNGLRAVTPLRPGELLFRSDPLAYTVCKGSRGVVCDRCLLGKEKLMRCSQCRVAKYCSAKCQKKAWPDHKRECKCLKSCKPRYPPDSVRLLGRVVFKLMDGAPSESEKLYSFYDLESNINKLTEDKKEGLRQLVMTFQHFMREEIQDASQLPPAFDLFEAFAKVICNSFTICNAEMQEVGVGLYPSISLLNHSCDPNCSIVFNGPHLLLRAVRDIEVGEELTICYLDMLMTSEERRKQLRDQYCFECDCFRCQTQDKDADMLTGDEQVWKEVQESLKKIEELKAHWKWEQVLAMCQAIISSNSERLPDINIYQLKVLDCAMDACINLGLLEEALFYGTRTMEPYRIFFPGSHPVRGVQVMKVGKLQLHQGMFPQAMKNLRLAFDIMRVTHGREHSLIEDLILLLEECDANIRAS
Outline: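 Syringe held compound at 0.3 mM in 20 mM HEPES pH 7.4, 150 mM NaCl, 0.005% Tween 20, 2.5% DMSO; eight 4 µL injections at 180 s intervals into SMYD3.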

[5] = Lipophilicity, log D of the compound at pH 7.5; type: physicochemical; settings: buffer
Jurkat = assay: Antiproliferative activity against human Jurkat cells assessed as inhibition of cell viability measured for 3 to 5 days by alamar blue staining based assay; type: functional
[6] = molecular target: Protein arginine N-methyltransferase 3 (Homo sapiens) (UniProt O60678); assay: Inhibition of PRMT3 (unknown origin)
Chain of Protein arginine N-methyltransferase 3 (Homo sapiens) (O60678 2-531 limits assumed): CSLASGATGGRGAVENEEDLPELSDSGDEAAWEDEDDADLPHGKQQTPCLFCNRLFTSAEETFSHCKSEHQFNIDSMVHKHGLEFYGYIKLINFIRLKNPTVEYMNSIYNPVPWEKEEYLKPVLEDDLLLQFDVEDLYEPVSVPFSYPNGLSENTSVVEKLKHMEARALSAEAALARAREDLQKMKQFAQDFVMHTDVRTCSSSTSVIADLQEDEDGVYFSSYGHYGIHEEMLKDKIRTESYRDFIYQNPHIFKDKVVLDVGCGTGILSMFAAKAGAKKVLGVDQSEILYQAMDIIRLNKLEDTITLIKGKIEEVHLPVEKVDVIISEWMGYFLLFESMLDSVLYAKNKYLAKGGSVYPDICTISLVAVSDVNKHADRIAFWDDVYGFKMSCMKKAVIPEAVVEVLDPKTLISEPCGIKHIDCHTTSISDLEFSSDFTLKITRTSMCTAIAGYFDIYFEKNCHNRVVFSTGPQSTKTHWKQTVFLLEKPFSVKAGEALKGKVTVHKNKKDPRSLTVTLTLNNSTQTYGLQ

[7] = molecular target: Protein arginine N-methyltransferase 9 (Homo sapiens) (UniProt Q6P2P2); assay: Inhibition of PRMT9 (unknown origin)
Chain of Protein arginine N-methyltransferase 9 (Homo sapiens) (Q6P2P2 whole entry): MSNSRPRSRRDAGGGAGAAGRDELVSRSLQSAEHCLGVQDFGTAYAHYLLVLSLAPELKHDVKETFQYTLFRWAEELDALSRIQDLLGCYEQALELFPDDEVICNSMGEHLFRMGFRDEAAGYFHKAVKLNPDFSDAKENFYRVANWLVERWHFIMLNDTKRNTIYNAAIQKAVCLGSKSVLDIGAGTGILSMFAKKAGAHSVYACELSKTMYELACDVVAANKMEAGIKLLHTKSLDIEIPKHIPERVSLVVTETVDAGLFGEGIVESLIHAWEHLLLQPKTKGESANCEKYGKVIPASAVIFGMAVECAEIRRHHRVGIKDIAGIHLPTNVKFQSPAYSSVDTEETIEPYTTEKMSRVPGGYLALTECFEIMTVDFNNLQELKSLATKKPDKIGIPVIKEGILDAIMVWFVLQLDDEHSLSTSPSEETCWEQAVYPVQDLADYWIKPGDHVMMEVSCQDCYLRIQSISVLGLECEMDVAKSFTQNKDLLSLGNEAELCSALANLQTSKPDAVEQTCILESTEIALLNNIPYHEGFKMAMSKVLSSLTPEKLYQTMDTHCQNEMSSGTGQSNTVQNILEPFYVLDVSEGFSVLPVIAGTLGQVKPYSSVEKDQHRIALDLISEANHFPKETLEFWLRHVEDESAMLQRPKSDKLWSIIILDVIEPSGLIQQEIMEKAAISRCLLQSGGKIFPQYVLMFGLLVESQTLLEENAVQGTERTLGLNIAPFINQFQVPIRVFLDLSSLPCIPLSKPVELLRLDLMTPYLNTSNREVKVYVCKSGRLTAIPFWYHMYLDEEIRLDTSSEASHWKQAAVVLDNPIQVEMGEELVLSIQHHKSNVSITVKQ

[8] = molecular target: Serine/threonine-protein kinase TBK1 (Homo sapiens, UniProt Q9UHD2); assay: Inhibition of TBK1 (unknown origin) in presence of ATP by HTRF assay
Chain of Serine/threonine-protein kinase TBK1 (Q9UHD2 whole entry): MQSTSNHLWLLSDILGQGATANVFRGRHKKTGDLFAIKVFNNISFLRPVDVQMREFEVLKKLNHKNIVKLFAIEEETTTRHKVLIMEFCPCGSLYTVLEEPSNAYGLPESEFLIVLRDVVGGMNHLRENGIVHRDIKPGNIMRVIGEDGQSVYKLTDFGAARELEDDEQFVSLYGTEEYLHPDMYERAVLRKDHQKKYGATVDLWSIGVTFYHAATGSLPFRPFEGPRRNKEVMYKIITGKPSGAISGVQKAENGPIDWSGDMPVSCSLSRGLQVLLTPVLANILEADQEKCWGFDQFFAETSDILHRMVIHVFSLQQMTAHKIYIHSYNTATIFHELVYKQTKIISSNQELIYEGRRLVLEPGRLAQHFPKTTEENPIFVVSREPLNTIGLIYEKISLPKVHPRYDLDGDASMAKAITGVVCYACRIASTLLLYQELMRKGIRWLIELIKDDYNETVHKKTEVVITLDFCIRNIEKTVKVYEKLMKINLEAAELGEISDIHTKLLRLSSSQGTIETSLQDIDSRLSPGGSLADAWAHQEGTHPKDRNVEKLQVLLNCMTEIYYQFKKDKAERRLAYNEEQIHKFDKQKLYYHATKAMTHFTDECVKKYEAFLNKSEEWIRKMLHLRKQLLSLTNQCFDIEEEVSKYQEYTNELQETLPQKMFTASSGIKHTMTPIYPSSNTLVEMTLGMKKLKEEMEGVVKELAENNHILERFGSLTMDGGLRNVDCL

[9] = molecular target: Interleukin-1 receptor-associated kinase 4 (Homo sapiens, UniProt Q9NWZ3); assay: Inhibition of IRAK4 (unknown origin) in BGG-buffer in presence of ATP
Chain of Interleukin-1 receptor-associated kinase 4 (Q9NWZ3 whole entry): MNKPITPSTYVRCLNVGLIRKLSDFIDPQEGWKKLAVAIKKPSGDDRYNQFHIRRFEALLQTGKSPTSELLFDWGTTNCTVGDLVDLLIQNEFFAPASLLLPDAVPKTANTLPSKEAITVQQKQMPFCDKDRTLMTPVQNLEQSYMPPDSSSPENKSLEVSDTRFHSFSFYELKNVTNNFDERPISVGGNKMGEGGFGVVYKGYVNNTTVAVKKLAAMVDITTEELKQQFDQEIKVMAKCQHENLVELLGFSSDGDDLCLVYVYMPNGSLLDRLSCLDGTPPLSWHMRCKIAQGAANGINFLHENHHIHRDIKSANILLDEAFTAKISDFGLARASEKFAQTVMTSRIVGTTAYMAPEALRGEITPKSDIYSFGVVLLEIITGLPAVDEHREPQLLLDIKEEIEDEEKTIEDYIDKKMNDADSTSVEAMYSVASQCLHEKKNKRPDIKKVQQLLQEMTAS

Homo sapiens [10] = organism: Homo sapiens; assay: Inhibition of PRC2 (unknown origin)
[11] = molecular target: Platelet-derived growth factor receptor beta (Homo sapiens, UniProt P09619); assay: Inhibition of PDGFR beta (unknown origin)
Chain of Platelet-derived growth factor receptor beta (P09619 whole entry): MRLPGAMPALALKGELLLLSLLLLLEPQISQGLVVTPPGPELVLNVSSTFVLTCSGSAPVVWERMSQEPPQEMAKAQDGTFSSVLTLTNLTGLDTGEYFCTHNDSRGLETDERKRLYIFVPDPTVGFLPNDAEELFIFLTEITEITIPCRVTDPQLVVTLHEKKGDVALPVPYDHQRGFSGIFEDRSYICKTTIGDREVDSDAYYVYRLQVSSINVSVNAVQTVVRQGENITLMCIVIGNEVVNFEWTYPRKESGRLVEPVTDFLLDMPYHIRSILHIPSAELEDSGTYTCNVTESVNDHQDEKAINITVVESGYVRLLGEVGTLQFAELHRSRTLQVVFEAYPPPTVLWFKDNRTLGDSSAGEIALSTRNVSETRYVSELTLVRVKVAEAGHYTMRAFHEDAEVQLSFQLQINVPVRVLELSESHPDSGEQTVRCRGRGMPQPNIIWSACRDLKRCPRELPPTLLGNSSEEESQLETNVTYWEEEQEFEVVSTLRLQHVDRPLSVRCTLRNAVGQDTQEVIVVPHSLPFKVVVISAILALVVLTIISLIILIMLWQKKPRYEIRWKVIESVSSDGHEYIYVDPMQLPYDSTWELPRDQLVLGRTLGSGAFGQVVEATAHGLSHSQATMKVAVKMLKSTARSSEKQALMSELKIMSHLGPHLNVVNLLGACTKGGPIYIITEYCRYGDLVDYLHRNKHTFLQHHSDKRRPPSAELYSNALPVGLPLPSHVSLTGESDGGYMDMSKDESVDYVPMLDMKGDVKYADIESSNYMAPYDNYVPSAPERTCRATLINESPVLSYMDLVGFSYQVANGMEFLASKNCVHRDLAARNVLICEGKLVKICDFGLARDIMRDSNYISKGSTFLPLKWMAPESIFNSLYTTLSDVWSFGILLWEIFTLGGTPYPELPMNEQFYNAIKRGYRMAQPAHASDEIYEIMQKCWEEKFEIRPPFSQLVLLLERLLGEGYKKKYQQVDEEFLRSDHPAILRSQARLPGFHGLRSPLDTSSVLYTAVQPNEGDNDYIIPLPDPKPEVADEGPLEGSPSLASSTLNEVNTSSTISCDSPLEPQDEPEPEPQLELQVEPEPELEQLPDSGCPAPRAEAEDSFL

[12] = molecular target: T2, Histone-lysine N-methyltransferase SMYD3 (Homo sapiens, UniProt Q9H7B4); assay: Binding affinity to recombinant human SMYD3 expressed in Escherichia coli assessed as catalytic inhibition using DYDNPIFEKFGKGGTYPRRYHVSYHGK-Biotin as substrate by scintillation proximity assay
T2 sequence (Q9H7B4 whole entry): T1 sequence (whole entry)

[13] = molecular target: Histone acetyltransferase p300 (Homo sapiens) (UniProt Q09472); assay: Inhibition of EP300 (unknown origin)
[14] = system: Histone-lysine N-methyltransferase SMYD3 (Homo sapiens), Q9H7B4 [UNDEFINED MUTATION]; assay: Inhibition of SMYD3 catalytic inactive mutant co-expressed with HA-tagged MAP3K2 transfected in human HeLa cells assessed as reduction of MAP3K2-K260me3 level at 1.1 uM incubated for 20 hrs by Western blotting analysis relative to control; type: cell-based
Outline: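 After 4 h, compound or DMSO for 20 h. Lysates immunoblotted for MAP3K2-K260me3 (in-house antibody), HA, SMYD3 and MAP3K2 with infrared secondaries. K260me3 signal normalized to HA; three technical replicates, mean ± SEM, nonlinear fit.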

[15] = molecular target: Histone-lysine N-methyltransferase SETDB1 (Homo sapiens) (UniProt Q15047); assay: Inhibition of SETDB1 (unknown origin)
[16] = molecular target: Epidermal growth factor receptor (Homo sapiens, UniProt P00533); assay: Inhibition of EGFR (unknown origin) in presence of ATP
HGC-27 = assay: Antiproliferative activity against human HGC-27 cells assessed as inhibition of cell viability measured for 3 to 5 days by alamar blue staining based assay; type: functional
[17] = molecular target: T1, Histone-lysine N-methyltransferase SMYD3 (Homo sapiens); assay: Binding affinity to recombinant human SMYD3 expressed in Escherichia coli assessed as fold change at varying MAP3K2 substrate concentration of upto 150 uM with 10 fold Km concentration by scintillation proximity assay
Outline: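 SPA, 10 nM SMYD3 methylating biotinylated MAP3K2 249–273 peptide with 3H-SAM in 20 mM Tris pH 9, 2.5 mM DTT, 0.01% Triton X-100; 40 min, 23 °C, GuHCl quench.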

[18] = molecular target: METTL3/METTL14 (Homo sapiens) (UniProt Q86U44+Q9HCE5); assay: Inhibition of METTL3/METTL14 (unknown origin); type: protein-complex assay
[19] = molecular target: Histone-lysine N-methyltransferase NSD2 (Homo sapiens) (UniProt O96028); assay: Inhibition of NSD2 (unknown origin)
[20] = molecular target: Histone-lysine N-methyltransferase 2A (Homo sapiens) (UniProt Q03164); assay: Inhibition of MLL1 (unknown origin)
[21] = molecular target: RNA 5'-monophosphate methyltransferase (Homo sapiens) (UniProt Q7Z5W3); assay: Inhibition of BCDIN3D (unknown origin)
Chain of RNA 5'-monophosphate methyltransferase (Homo sapiens) (Q7Z5W3 whole entry): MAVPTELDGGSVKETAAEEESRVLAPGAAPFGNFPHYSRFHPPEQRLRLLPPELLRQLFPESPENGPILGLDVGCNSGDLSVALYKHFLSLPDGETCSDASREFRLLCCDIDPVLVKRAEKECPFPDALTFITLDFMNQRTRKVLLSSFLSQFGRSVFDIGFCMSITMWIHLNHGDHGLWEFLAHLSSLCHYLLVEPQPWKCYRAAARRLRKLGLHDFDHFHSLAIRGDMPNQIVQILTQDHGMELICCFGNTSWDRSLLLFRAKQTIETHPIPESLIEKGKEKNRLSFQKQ

[22] = molecular target: T1, Histone-lysine N-methyltransferase SMYD3 (Homo sapiens); settings: dose 120.0 µM
KYSE-30 = assay: Antiproliferative activity against human KYSE-30 cells assessed as inhibition of cell viability measured for 3 to 5 days by alamar blue staining based assay; type: functional
[23] = Cytotoxicity against human MCF-10A cells assessed as inhibition of cell viability measured for 3 to 5 days by alamar blue staining based assay; type: toxicity
[24] = molecular target: Mitogen-activated protein kinase kinase kinase kinase 1 (Homo sapiens, UniProt Q92918); assay: Inhibition of MAP4K1 (unknown origin) by competition binding assay
[25] = molecular target: Histone-lysine N-methyltransferase PRDM9 (Homo sapiens) (UniProt Q9NQV7); assay: Inhibition of PRDM9 (unknown origin)
Chain of Histone-lysine N-methyltransferase PRDM9 (Homo sapiens) (Q9NQV7 whole entry): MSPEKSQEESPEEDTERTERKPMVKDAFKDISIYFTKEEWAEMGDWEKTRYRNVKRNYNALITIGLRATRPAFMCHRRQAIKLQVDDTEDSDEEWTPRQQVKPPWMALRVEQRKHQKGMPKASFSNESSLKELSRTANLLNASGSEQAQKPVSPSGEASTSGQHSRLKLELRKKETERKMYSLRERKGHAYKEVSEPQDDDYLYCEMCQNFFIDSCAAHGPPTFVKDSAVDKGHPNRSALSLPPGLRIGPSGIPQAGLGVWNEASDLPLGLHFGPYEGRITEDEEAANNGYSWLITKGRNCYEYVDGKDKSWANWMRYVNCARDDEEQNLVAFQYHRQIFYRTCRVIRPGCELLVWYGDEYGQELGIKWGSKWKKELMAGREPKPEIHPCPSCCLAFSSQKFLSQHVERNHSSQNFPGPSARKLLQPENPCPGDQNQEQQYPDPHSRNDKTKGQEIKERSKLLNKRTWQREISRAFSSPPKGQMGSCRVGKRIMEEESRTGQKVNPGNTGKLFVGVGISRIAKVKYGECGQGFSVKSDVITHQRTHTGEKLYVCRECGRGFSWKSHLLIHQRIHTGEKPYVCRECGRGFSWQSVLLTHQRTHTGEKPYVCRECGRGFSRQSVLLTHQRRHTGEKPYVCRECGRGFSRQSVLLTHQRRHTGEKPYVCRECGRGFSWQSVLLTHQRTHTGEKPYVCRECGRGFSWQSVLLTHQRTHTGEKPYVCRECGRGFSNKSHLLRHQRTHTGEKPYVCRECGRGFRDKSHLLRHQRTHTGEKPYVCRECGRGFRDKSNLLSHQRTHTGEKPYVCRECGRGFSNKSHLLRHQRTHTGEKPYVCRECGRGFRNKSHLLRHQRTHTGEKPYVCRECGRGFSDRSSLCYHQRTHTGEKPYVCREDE

Hs-578T = assay: Antiproliferative activity against human Hs-578T cells assessed as inhibition of cell viability measured for 3 to 5 days by alamar blue staining based assay; type: functional
[26] = molecular target: Histone-lysine N-methyltransferase ASH1L (Homo sapiens) (UniProt Q9NR48); assay: Inhibition of ASH1L (unknown origin)
[27] = molecular target: Receptor-type tyrosine-protein kinase FLT3 (Homo sapiens, UniProt P36888); assay: Inhibition of FLT3 (unknown origin)
[28] = molecular target: Protein arginine N-methyltransferase 5 (Homo sapiens) (UniProt O14744); assay: Inhibition of PRMT5 (unknown origin)

SMILES: C[C@H]1CC(=O)Nc2cc(C(=O)NCCC3CC3)ccc2N1C(=O)N1CC2CC2C1 (some centres not stated)
- IC50 [1]: > 20 µM
- inhibition [2]: inactive
- Ratio IC50 (Homo sapiens [3]): 2
- deltaG [4]: -9.2 kcal/mol
- logD [5]: 1.9
- IC50 (Jurkat): > 10 µM
- inhibition [6]: inactive
- inhibition [7]: inactive
- IC50 [8]: > 20 µM
- IC50 [9]: > 20 µM
- inhibition (Homo sapiens [10]): inactive
- IC50 [11]: > 20 µM
- IC50 [12]: 0.088 µM
- inhibition [13]: inactive
- inhibition [14]: 86%
- inhibition [15]: inactive
- IC50 [16]: > 20 µM
- IC50 (HGC-27): > 10 µM
- fold change (FC) [17]: 4
- inhibition [18]: inactive
- inhibition [19]: inactive
- inhibition [20]: inactive
- inhibition [21]: inactive
- deltaTm [22]: 8.34 K
- IC50 (KYSE-30): > 10 µM
- IC50 [23]: > 10 µM
- IC50 [24]: > 20 µM
- inhibition [25]: inactive
- IC50 (Hs-578T): > 10 µM
- inhibition [26]: inactive
- IC50 [27]: > 20 µM
- inhibition [28]: inactive

Reference: ChEMBL document CHEMBL5661986, “Discovery of the SMYD3 Inhibitor BAY-6035 Using Thermal Shift Assay (TSA)-Based High-Throughput Screening” (SLAS Discov, 2021)
